# Experiments:
# [1] = target: Human immunodeficiency virus type 1 protease (Human immunodeficiency virus 1, UniProt Q72874); assay: In vitro inhibition of HIV-1 protease.
# Procedure, shortened: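 HPLC-monitored cleavage of peptide H2N-Val-Ser-Gln-Asn-(β-naphthylalanine)-Pro-Ile-Val-OH (0.45 mM final) by purified recombinant HIV-1 protease (1-10 nM final; E. coli maltose-binding-protein fusion, cleaved off, 99% pure). Buffer 50 mM sodium acetate, 1 mg/mL BSA, pH 5.5; DMSO stock. 30 min at 37 °C, quenched with phosphoric acid. Screened at 0.1, 1, 10 μM, then IC50 from five concentrations.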
# [2] = test system: Human immunodeficiency virus 1; assay: The concentration was measured on HIV-1 IIIB virus; assay type: functional; details: read-out: ED50 (the source's name)
# Procedure, shortened: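 Human PBMCs, PHA-stimulated, infected with HIV-1 IIIB at m.o.i. 0.001–0.02 and kept with graded compound. Half the medium was replaced with fresh compound-containing medium on day 3. p24 in supernatant measured by ELISA at day 7; ED50 = dose giving 50% p24 reduction relative to control wells; n = 2.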
# Cathepsin D = Cathepsin D (Homo sapiens, UniProt P07339); assay: The inhibitory concentration value was measured on Human cathepsin D at 31000 nM
# Procedure, shortened: (§1)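 Spectrophotometric assay at 37 °C in 0.1 M formate, pH 3, with chromogenic peptide H-Pro-Thr-Glu-Phe-p-nitro-Phe-Arg-Leu-OH at 0.32 mM final. Reaction started with enzyme: 0.36 units of human liver cathepsin D or 0.03 units of porcine stomach pepsin. Absorbance at 310 nm followed for 20 min; buffer-only controls; highest concentration tested 31000 nM.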
# [3] = The biological half life (t1/2) was measured on rats after intravenous administration; assay type: ADME, organism-based; details: rat, in vivo
# Procedure, shortened: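 Male Sprague-Dawley rats (200–350 g), jugular-cannulated, fasted overnight, given an ethanol solution infused iv over 5 min: [3H] compound at 1.3 μmol/kg (n = 3) or unlabeled at 9 μmol/kg (n = 2). Plasma measured by radio-TLC or LC/MS/MS. Half-life by model-independent analysis; mean ± SEM, n = 5.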
# [4] = test system: Human immunodeficiency virus 1; assay: Inhibition of viral replication by XTT endpoint; assay type: functional; details: read-out: ED50 (the source's name)
# Procedure, shortened: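 CEM-SS cells (5000/well) in RPMI with 10% fetal calf serum infected with HIV-1 RF at multiplicity 0.04; compound from DMSO stock, final DMSO at most 0.125%. After 6 days at 37 °C, XTT/PMS added for 4 h; formazan read at 450 nm against 650 nm reference. ED50 = concentration restoring formazan in infected cells to 50% of control cells; mean of two determinations.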
# [5] = The oral bioavailability was measured on rats after oral administration; assay type: ADME, organism-based; details: rat, in vivo, read-out: Bioavailabiility
# Procedure, shortened: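 Male Sprague-Dawley rats (200-350 g), jugular cannula placed the day before, fasted overnight, water ad libitum. [3H]-labelled compound 1.3 μmol/kg iv and po (n = 3 per route, TLRC plasma assay), or unlabelled 9 μmol/kg iv and 22 μmol/kg oral (n = 2 per route, LC/MS/MS). Dosing was iv in ethanol over 5 min and oral by gavage as 0.2% CMC suspension or ethanol solution.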
# [6] = The maximum plasma concentration was measured on rats after oral administration; assay type: ADME, organism-based; set-up: route oral; details: rat
# Procedure, shortened: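 Fasted male Sprague-Dawley rats dosed by gavage as a suspension in 0.2% carboxymethyl cellulose or an ethanol solution: [3H] compound at 1.3 μmol/kg (n = 3) or unlabeled at 22 μmol/kg (n = 2). Plasma quantified by thin-layer radiochromatography (LLOQ 1 nM) or LC/MS/MS (LLOQ 10 nM). Cmax given as mean ± SEM, n = 5.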
# Pepsin A = Pepsin A (Sus scrofa, UniProt P00791); assay: The inhibitory concentration value was measured on porcine pepsin at 31000 nM; procedure, shortened: as §1
# [7] = test system: Human immunodeficiency virus 2; assay: The concentration was measured on HIV-2CBL-20 virus; assay type: functional; details: read-out: ED50 (the source's name)
# Procedure, shortened: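 HIV-2 CBL-20 infection of CEM-SS cells (5000/well) at multiplicity 0.04, in RPMI with 10% fetal calf serum; final DMSO at most 0.125%. Incubated 6 days at 37 °C, 5% CO2, then 4 h with XTT/PMS; absorbance at 450 nm (650 nm reference). ED50 from formazan relative to uninfected controls; n = 7.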
# Renin = target: T1, Renin (Homo sapiens, UniProt P00797); assay: The inhibitory concentration value was measured on Human renin at 100000 nM
# T1 sequence (P00797 whole entry): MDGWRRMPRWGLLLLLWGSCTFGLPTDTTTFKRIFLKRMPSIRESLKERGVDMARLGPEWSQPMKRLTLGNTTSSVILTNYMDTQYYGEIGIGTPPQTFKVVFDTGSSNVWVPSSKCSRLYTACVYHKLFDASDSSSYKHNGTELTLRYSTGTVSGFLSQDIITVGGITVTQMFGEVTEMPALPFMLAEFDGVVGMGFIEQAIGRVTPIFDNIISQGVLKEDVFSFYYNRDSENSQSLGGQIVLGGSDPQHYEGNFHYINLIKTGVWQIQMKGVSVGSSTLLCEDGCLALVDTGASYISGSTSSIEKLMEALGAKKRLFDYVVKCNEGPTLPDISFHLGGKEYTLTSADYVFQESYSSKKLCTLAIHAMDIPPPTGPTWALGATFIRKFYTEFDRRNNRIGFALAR
# Sequence of Cathepsin D (P07339 65-162 limits assumed): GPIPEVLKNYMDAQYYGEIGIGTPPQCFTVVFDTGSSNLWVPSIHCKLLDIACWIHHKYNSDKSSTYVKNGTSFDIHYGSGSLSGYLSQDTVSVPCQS
# Sequence of Cathepsin D (P07339 169-412 limits assumed): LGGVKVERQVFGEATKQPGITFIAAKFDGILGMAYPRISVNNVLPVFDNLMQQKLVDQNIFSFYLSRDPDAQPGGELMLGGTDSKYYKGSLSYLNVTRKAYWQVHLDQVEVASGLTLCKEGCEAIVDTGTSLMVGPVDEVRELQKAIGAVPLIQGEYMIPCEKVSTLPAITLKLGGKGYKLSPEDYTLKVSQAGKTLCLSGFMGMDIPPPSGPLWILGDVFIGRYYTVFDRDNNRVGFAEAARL
# Sequence of Pepsin A (P00791 whole entry): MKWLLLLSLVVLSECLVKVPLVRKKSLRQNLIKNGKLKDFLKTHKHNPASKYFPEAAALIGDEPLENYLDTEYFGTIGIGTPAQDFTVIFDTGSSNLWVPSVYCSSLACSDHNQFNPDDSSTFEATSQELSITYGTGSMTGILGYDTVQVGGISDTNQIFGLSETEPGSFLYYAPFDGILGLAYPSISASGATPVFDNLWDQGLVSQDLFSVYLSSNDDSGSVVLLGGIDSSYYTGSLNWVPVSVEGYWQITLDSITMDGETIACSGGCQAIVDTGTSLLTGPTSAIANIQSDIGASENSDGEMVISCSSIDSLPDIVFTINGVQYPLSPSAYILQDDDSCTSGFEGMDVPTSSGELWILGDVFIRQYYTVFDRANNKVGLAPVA
SMILES,IC50 [1],EC50 [4],further results
CC(C)(C)OC(=O)N[C@@H](Cc1ccccc1)[C@H](O)CNC[C@@H](O)[C@@H](Cc1ccccc1)NC(=O)OC(C)(C)C,10000 nM,–,–
CC(C)(C)OC(=O)N[C@@H](Cc1ccccc1)[C@H](O)CNC[C@@H](O)[C@H](Cc1ccccc1)NC(=O)OC(C)(C)C,125 nM,80 nM,EC50 [2]: 25 nM; IC50 (Cathepsin D): > 31000 nM; half-life [3]: 4.2 h; bioavailability [5]: 40%; Cmax [6]: 240 nM; IC50 (Pepsin A): > 31000 nM; EC50 [7]: 170 nM; IC50 (Renin): > 100000 nM
CN(C(=O)OC(C)(C)C)[C@@H](Cc1ccccc1)[C@H](O)CNC[C@@H](O)[C@H](Cc1ccccc1)NC(=O)OC(C)(C)C,8500 nM,> 3000 nM,–
O=C(N[C@@H](Cc1ccccc1)[C@H](O)CNC[C@@H](O)[C@H](Cc1ccccc1)NC(=O)OCc1ccccc1)OCc1ccccc1,3400 nM,> 5000 nM,–
CC(C)(C)OC(=O)NC(CCc1ccccc1)[C@H](O)CNC[C@@H](O)[C@H](Cc1ccccc1)NC(=O)OC(C)(C)C (stereo not given in full),500 nM,690 nM,–
CC(C)(C)OC(=O)NC(CC1CCCCC1)[C@H](O)CNC[C@@H](O)C(CC1CCCCC1)NC(=O)OC(C)(C)C (stereo not given in full),800 nM,660 nM,–
CN(CC(O)[C@H](Cc1ccccc1)NC(=O)OC(C)(C)C)C[C@@H](O)[C@H](Cc1ccccc1)NC(=O)OC(C)(C)C (stereo not given in full),> 10000 nM,–,–
CC(C)(C)OC(=O)N[C@@H](Cc1ccccc1)[C@@H](O)CNCC(O)[C@@H](Cc1ccccc1)NC(=O)OC(C)(C)C (stereo not given in full),> 10000 nM,–,–
CC(C)(C)OC(=O)N[C@H](CCNC[C@@H](O)[C@H](Cc1ccccc1)NC(=O)OC(C)(C)C)Cc1ccccc1,2900 nM,–,–
CC(C)(C)OC(=O)N[C@@H](Cc1ccccc1)[C@H](O)CNC[C@H](O)[C@H](Cc1ccccc1)NC(=O)OC(C)(C)C,4500 nM,–,–
CC(C)(C)CC(=O)N[C@@H](Cc1ccccc1)[C@H](O)CNC[C@@H](O)[C@H](Cc1ccccc1)NC(=O)OC(C)(C)C,4000 nM,1200 nM,–
"CCC(C)C(NC(=O)OC(C)(C)C)[C@H](O)CNC[C@@H](O)C(NC(=O)OC(C)(C)C)[C@@H](C)CC (single isomer, unassigned)",4500 nM,5300 nM,–
CC(C)(C)OC(=O)N[C@@H](Cc1ccccc1)[C@H](O)CNC[C@@H](O)[C@H](Cc1ccccc1)NC(=O)SC(C)(C)C,700 nM,800 nM,–
CC(C)(C)OC(=O)NC(Cc1ccc(O)cc1)[C@H](O)CNC[C@@H](O)[C@H](Cc1ccccc1)NC(=O)OC(C)(C)C (stereo not given in full),100 nM,60 nM,–
CO[C@H](CNC[C@@H](O)[C@H](Cc1ccccc1)NC(=O)OC(C)(C)C)[C@H](Cc1ccccc1)NC(=O)OC(C)(C)C,> 10000 nM,–,–
CC(C)(C)COC(=O)N[C@@H](Cc1ccccc1)[C@H](O)CNC[C@@H](O)[C@H](Cc1ccccc1)NC(=O)OCC(C)(C)C,6000 nM,–,–
CC(C)(C)NC(=O)N[C@@H](Cc1ccccc1)[C@H](O)CNC[C@@H](O)[C@H](Cc1ccccc1)NC(=O)OC(C)(C)C,400 nM,160 nM,–
CC(C)(C)OC(=O)N[C@@H](Cc1ccccc1)[C@@H](O)CNC[C@H](O)[C@H](Cc1ccccc1)NC(=O)OC(C)(C)C,> 10000 nM,–,–
CC(C)(C)OC(=O)N[C@@H](Cc1ccccc1)[C@H](O)COC[C@@H](O)[C@H](Cc1ccccc1)NC(=O)OC(C)(C)C,> 10000 nM,–,–
CC(C)OC(=O)N[C@@H](Cc1ccccc1)[C@H](O)CNC[C@@H](O)[C@H](Cc1ccccc1)NC(=O)OC(C)C,900 nM,1000 nM,–
CC(C)(C)OC(=O)N[C@@H](Cc1ccccc1)[C@H](O)CNC[C@H](O)[C@@H](Cc1ccccc1)NC(=O)OC(C)(C)C,> 10000 nM,–,–
